Measurements from ChEMBL document CHEMBL1649558, “Antiviral activity of chloroquine against human coronavirus OC43 infection in newborn mice” (Antimicrob Agents Chemother, 2009).

Assays:
Human coronavirus OC43 [1] = assay: Antiviral activity against Human coronavirus OC43 infected in new born C57BL/6 mouse assessed as survival rate at 15 mg/kg, sc transfered via maternal milk after administration to pregnant mouse; assay type: functional; details: Betacoronavirus 1, sc, route subcutaneous
Human coronavirus OC43 [2] = assay: Antiviral activity against Human coronavirus OC43 infected in new born C57BL/6 mouse assessed as survival rate at 5 mg/kg, sc transfered via maternal milk after administration to pregnant mouse; assay type: functional; details: Betacoronavirus 1, sc, route subcutaneous
In short: (§1)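 Pregnant C57BL/6 dams were given chloroquine subcutaneously (200 μl; 1, 5 or 15 mg/kg) prepartum or postpartum; controls were untreated. Five-day-old pups were inoculated intracerebrally with 1 × 10³ HCoV-OC43 copies in 10 μl. Mortality was monitored daily, and survivors were followed for 60 days. Survival is surviving pups over total pups; curves were compared by log-rank test.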

Human coronavirus OC43 [3] = assay: Antiviral activity against Human coronavirus OC43 infected in pregnant C57BL/6 mouse assessed as survival rate at 5 mg/kg, sc administered prepartum; assay type: functional; details: Betacoronavirus 1, sc, route subcutaneous; in short: as §1
Human coronavirus OC43 [4] = assay: Antiviral activity against Human coronavirus OC43 infected in pregnant C57BL/6 mouse assessed as survival rate at 15 mg/kg, sc administered prepartum; assay type: functional; details: Betacoronavirus 1, sc, route subcutaneous; in short: as §1
Human coronavirus OC43 [5] = assay: Antiviral activity against Human coronavirus OC43 infected in new born C57BL/6 mouse assessed as survival rate at 1 mg/kg, sc transfered via placenta after administration to pregnant mouse; assay type: functional; details: Betacoronavirus 1, sc, route subcutaneous; in short: as §1
Human coronavirus OC43 [6] = assay: Antiviral activity against Human coronavirus OC43 infected in new born C57BL/6 mouse assessed as survival rate at 5 mg/kg, sc transfered via placenta after administration to pregnant mouse; assay type: functional; details: Betacoronavirus 1, sc, route subcutaneous; in short: as §1
Human coronavirus OC43 [7] = assay: Antiviral activity against Human coronavirus OC43 infected in new born C57BL/6 mouse assessed as survival rate at 15 mg/kg, sc transfered via placenta after administration to pregnant mouse; assay type: functional; details: Betacoronavirus 1, sc, route subcutaneous
Human coronavirus OC43 [8] = assay: Antiviral activity against Human coronavirus OC43 infected in pregnant C57BL/6 mouse assessed as survival rate at 1 mg/kg, sc administered prepartum; assay type: functional; details: Betacoronavirus 1, sc, route subcutaneous; in short: as §1
[9] = Selectivity index, ratio of CC50 for human HRT18 cells to EC50 for Human coronavirus OC43 infected in human HRT18 cells; assay type: toxicity, cell-based; details: read-out: Ratio CC50/EC50
In short: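 Index = CC50/EC50. For the EC50, HRT-18 cells were seeded at 6 × 10⁴ per well and grown 4 days. They were then infected with 1 × 10⁶ OC43 copies/ml in 2% serum MEM with 0.032–500 μM compound for 4 days at 37°C. Supernatant RNA was measured by qRT-PCR against a cRNA standard curve. The CC50 came from the MTS viability assay at 4 days.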

Human coronavirus OC43 [10] = assay: Antiviral activity against Human coronavirus OC43 infected in pregnant C57BL/6 mouse assessed as survival rate at 15 mg/kg, sc administered postpartum; assay type: functional; details: Betacoronavirus 1, sc, route subcutaneous; in short: as §1
[11] = Cytotoxicity against human HRT18 cells after 4 days by MTS assay; assay type: cell-based, HRT-18
In short: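 HRT-18 cells grown in MEM with 10% fetal calf serum, 1% L-glutamine and 1.4% sodium bicarbonate were exposed to a range of compound concentrations for 4 days at 37°C, 5% CO₂. Viable cells were quantified by MTS reduction to formazan, read at 492 nm. CC50 is the concentration reducing viability by 50%.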

Human coronavirus OC43 [12] = assay: Antiviral activity against Human coronavirus OC43 infected in human HRT18 cells assessed as decrease in viral load at 10 uM treated at the time of infection measured after 28 hrs by qRT-PCR analysis relative to control; assay type: functional
In short: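 Subconfluent HRT-18 monolayers were infected with 4 × 10⁷ HCoV-OC43 genome equivalents/ml, adsorbed 30 min, and washed five times with MEM. Chloroquine (10 μM) was added at infection or at later time points. Supernatant viral RNA was quantified by qRT-PCR at 28 h postinfection. Two independent experiments in duplicate; mean ± SEM.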

Human coronavirus OC43 [13] = assay: Antiviral activity against Human coronavirus OC43 infected in pregnant C57BL/6 mouse assessed as survival rate at 1 mg/kg, sc administered postpartum; assay type: functional; details: Betacoronavirus 1, sc, route subcutaneous; in short: as §1
Human coronavirus OC43 [14] = assay: Antiviral activity against Human coronavirus OC43 infected in pregnant C57BL/6 mouse assessed as survival rate at 5 mg/kg, sc administered postpartum; assay type: functional; details: Betacoronavirus 1, sc, route subcutaneous; in short: as §1
Human coronavirus OC43 [15] = assay: Antiviral activity against Human coronavirus OC43 infected in human HRT18 cells after 4 days by qRT-PCR analysis; assay type: functional, cell-based; details: Betacoronavirus 1, HRT-18, 96 h
In short: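 HRT-18 cells were seeded and grown 4 days, then infected with 1 × 10⁶ HCoV-OC43 copies/ml in MEM with 2% FCS, with chloroquine at 0.032–500 μM. After 4 days at 37°C in 5% CO₂, viral RNA in the supernatant was quantified by qRT-PCR against a cRNA standard curve. EC50 is the concentration halving the viral RNA increase relative to untreated infected cells.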

Human coronavirus OC43 [16] = assay: Antiviral activity against Human coronavirus OC43 infected in new born C57BL/6 mouse assessed as survival rate at 1 mg/kg, sc transfered via maternal milk after administration to pregnant mouse; assay type: functional; details: Betacoronavirus 1, sc, route subcutaneous; in short: as §1

CCN(CC)CCCC(C)Nc1ccnc2cc(Cl)ccc12.O=P(O)(O)O.O=P(O)(O)O (stereo unspecified) [CHLOROQUINE PHOSPHATE]
survival at 15 mg/kg (Human coronavirus OC43 [1]): 97.4% | survival at 5 mg/kg (Human coronavirus OC43 [2]): 83.3% | survival at 5 mg/kg (Human coronavirus OC43 [3]): 92.9% | survival at 15 mg/kg (Human coronavirus OC43 [4]): 100% | survival at 1 mg/kg (Human coronavirus OC43 [5]): 33.3% | survival at 5 mg/kg (Human coronavirus OC43 [6]): 92.9% | survival at 15 mg/kg (Human coronavirus OC43 [7]): 100% | survival at 1 mg/kg (Human coronavirus OC43 [8]): 33.3% | selectivity ratio [9]: 1370 | survival at 15 mg/kg (Human coronavirus OC43 [10]): 97.4% | CC50 at 96 h [11]: 419 µM | fold change (FC) (Human coronavirus OC43 [12]): 100 | survival at 1 mg/kg (Human coronavirus OC43 [13]): 0% | survival at 5 mg/kg (Human coronavirus OC43 [14]): 83.3% | EC50 (Human coronavirus OC43 [15]): 0.306 µM | survival at 1 mg/kg (Human coronavirus OC43 [16]): 0%
